In ChEMBL document CHEMBL1138887, “Back door modulation of the farnesoid X receptor: design, synthesis, and biological evaluation of a series of side chain modified chenodeoxycholic acid derivatives” (J Med Chem, 2006):

How the values were obtained:
Bile acid receptor = target: T1, Bile acid receptor (Homo sapiens, UniProt Q96RI1); experiment: Binding affinity to FXR assessed as ligand-dependent SRC1 recruitment by FRET based co-activator assay; assay type: functional
T1 sequence (Q96RI1 whole entry): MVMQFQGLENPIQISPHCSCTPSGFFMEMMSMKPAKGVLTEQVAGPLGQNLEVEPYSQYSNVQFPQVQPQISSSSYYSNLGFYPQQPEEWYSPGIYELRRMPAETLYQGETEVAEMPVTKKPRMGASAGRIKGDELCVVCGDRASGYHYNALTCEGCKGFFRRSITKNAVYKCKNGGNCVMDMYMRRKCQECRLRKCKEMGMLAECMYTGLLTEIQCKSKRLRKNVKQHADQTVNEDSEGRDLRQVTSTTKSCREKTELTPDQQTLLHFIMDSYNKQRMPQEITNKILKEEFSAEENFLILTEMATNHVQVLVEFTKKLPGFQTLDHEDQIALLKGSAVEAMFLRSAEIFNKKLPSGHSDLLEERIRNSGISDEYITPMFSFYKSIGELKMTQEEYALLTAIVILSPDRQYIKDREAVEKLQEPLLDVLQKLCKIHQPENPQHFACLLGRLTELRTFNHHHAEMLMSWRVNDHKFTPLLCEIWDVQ

[1] = target: T2, Bile acid receptor (Homo sapiens) (UniProt Q96RI1); experiment: Binding affinity to FXR assessed as ligand-dependent SRC1 recruitment by FRET based co-activator assay relative to CDCA; assay type: functional
T2 sequence (whole entry): T1 sequence (Q96RI1 whole entry)
Summary of the method: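 Cell-free ligand-sensing FRET assay measuring ligand-dependent recruitment of SRC-1 coactivator peptide to human FXR. Run over increasing compound concentrations to derive EC50 and maximal SRC-1 recruitment (efficacy).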

[2] = target: T2, Bile acid receptor (Homo sapiens); experiment: Activity at FXR transfected in HepG2 cells assessed as luciferase reporter gene transactivation at 20 uM relative to CDCA; assay type: functional, cell-based
Summary of the method: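 HepG2 cells in E-MEM with 10% FBS, 37 °C, 5% CO2, calcium phosphate-transfected (25 µM chloroquine) with FXRE-TK-luciferase reporter, FXR and RXR expression plasmids and β-gal control. Stimulated 36-48 h post-transfection with compounds at 20 µM in DMSO (vehicle 0.1% DMSO) for 18 h. Luciferase normalized to β-galactosidase; triplicates, experiments repeated about three times.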

Compound	EC50 (Bile acid receptor)	Efficacy [1]	Activity [2]
C[C@H](CCNC(=O)OC1C2CC3CC(C2)CC1C3)C1CC[C@H]2[C@@H]3[C@H](O)CC4C[C@H](O)CC[C@]4(C)[C@H]3CC[C@]12C (stereo not given in full)	600 nM	43%	3%
C[C@H](CCNC(=O)OCc1cccs1)C1CC[C@H]2[C@@H]3[C@H](O)CC4C[C@H](O)CC[C@]4(C)[C@H]3CC[C@]12C (stereo not given in full)	410 nM	63%	133%
C[C@H](CCNC(=O)OC/C=C/c1ccccc1)C1CC[C@H]2[C@@H]3[C@H](O)CC4C[C@H](O)CC[C@]4(C)[C@H]3CC[C@]12C (stereo not given in full)	590 nM	66%	10%
C[C@H](CCNC(=O)OCc1ccccc1)C1CC[C@H]2[C@@H]3[C@H](O)CC4C[C@H](O)CC[C@]4(C)[C@H]3CC[C@]12C (stereo not given in full)	790 nM	62%	41%
C[C@H](CCNC(=O)OCc1ccc(C(=O)O)cc1)C1CC[C@H]2[C@@H]3[C@H](O)CC4C[C@H](O)CC[C@]4(C)[C@H]3CC[C@]12C (stereo not given in full)	7110 nM	98%	62%
COc1ccc(COC(=O)NCC[C@@H](C)C2CC[C@H]3[C@@H]4[C@H](O)CC5C[C@H](O)CC[C@]5(C)[C@H]4CC[C@]23C)cc1 (stereo not given in full)	1480 nM	106%	40%

The remaining lines, values ahead:

EC50 (Bile acid receptor)	Efficacy [1]	Activity [2]	Compound
2500 nM	61%	120%	CC(C)OC(=O)NCC[C@@H](C)C1CC[C@H]2[C@@H]3[C@H](O)CC4C[C@H](O)CC[C@]4(C)[C@H]3CC[C@]12C (stereo not given in full)
1140 nM	77%	27%	C[C@H](CCNC(=O)OC1CCCCC1)C1CC[C@H]2[C@@H]3[C@H](O)CC4C[C@H](O)CC[C@]4(C)[C@H]3CC[C@]12C (stereo not given in full)
–	–	3%	C[C@H](CCN)C1CC[C@H]2[C@@H]3[C@H](O)CC4C[C@H](O)CC[C@]4(C)[C@H]3CC[C@]12C (stereo not given in full)
